According to ChEMBL document CHEMBL1949555, “Piperazine-2,3-dicarboxylic acid derivatives as dual antagonists of NMDA and GluK1-containing kainate receptors” (J Med Chem, 2012):
Activity calls are given as the source filed them.

How the values were obtained:
[1] = biological target: Glutamate NMDA receptor; Grin1/Grin2b (Rattus norvegicus, UniProt P35439+Q00960); assay: Antagonist activity rat recombinant GluN1/GluN2B receptor expressed in Xenopus laevis oocytes assessed as inhibition of glutamate-induced response by two-electrode voltage-clamp electrophysiology assay; format: functional, cell-based, Oocyte; settings: read-out: Ki(app)
In short: (§1)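 Two-electrode voltage clamp of oocytes expressing rat GluN1a with the given GluN2 subunit, held at −60 mV in buffer of 116 mM NaCl, 2 mM KCl, 0.3 mM BaCl2, 5 mM HEPES, pH 7.4. Response is the steady plateau to bath-applied 10 μM L-glutamate plus 10 μM glycine. IC50 converted to apparent Ki via Ki = IC50/(1 + [agonist]/EC50). Means ± s.e.m.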

[2] = biological target: Ionotropic glutamate receptor NMDA 1/2D (Rattus norvegicus, UniProt P35439+Q62645); assay: Antagonist activity rat recombinant GluN1/GluN2D receptor expressed in Xenopus laevis oocytes assessed as inhibition of glutamate-induced response by two-electrode voltage-clamp electrophysiology assay; format: functional, cell-based, Oocyte; settings: read-out: Ki(app)
[3] = biological target: Glutamate NMDA receptor; Grin1/Grin2c (Rattus norvegicus, UniProt P35439+Q00961); assay: Antagonist activity rat recombinant GluN1/GluN2C receptor expressed in Xenopus laevis oocytes assessed as inhibition of glutamate-induced response by two-electrode voltage-clamp electrophysiology assay; format: functional, cell-based, Oocyte; settings: read-out: Ki(app); in short: as §1
[4] = biological target: Ionotropic glutamate receptor NMDA 1/2D (Rattus norvegicus) (UniProt P35439+Q62645); assay: Antagonist activity rat recombinant GluN1/GluN2D receptor expressed in Xenopus laevis oocytes assessed as inhibition of glutamate-induced response at 100 uM by two-electrode voltage-clamp electrophysiology assay; format: functional, cell-based; settings: Oocyte
In short: (§2)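 Rat GluN1a co-expressed with GluN2A, 2B, 2C or 2D in Xenopus oocytes. Two-electrode voltage clamp at −60 mV in buffer of 116 mM NaCl, 2 mM KCl, 0.3 mM BaCl2, 5 mM HEPES, pH 7.4. Response is the steady plateau evoked by bath-applied 10 μM L-glutamate plus 10 μM glycine. Read-out is percent antagonism by 100 μM test compound.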

[5] = biological target: Glutamate NMDA receptor; Grin1/Grin2a (Rattus norvegicus) (UniProt P35439+Q00959); assay: Antagonist activity at rat recombinant GluN1/GluN2A receptor expressed in Xenopus laevis oocytes assessed as inhibition of glutamate-induced response at 100 uM by two-electrode voltage-clamp electrophysiology assay; format: functional, cell-based; settings: Oocyte; in short: as §2
[6] = biological target: Glutamate receptor ionotropic, kainate 1 (Homo sapiens, UniProt P39086); assay: Antagonist activity at human recombinant GluK1 receptor expressed in human HEK293 cells assessed as inhibition of glutamate-stimulated calcium influx by fluorescence assay; format: functional, cell-based
Sequence of Glutamate receptor ionotropic, kainate 1 (P39086 whole entry): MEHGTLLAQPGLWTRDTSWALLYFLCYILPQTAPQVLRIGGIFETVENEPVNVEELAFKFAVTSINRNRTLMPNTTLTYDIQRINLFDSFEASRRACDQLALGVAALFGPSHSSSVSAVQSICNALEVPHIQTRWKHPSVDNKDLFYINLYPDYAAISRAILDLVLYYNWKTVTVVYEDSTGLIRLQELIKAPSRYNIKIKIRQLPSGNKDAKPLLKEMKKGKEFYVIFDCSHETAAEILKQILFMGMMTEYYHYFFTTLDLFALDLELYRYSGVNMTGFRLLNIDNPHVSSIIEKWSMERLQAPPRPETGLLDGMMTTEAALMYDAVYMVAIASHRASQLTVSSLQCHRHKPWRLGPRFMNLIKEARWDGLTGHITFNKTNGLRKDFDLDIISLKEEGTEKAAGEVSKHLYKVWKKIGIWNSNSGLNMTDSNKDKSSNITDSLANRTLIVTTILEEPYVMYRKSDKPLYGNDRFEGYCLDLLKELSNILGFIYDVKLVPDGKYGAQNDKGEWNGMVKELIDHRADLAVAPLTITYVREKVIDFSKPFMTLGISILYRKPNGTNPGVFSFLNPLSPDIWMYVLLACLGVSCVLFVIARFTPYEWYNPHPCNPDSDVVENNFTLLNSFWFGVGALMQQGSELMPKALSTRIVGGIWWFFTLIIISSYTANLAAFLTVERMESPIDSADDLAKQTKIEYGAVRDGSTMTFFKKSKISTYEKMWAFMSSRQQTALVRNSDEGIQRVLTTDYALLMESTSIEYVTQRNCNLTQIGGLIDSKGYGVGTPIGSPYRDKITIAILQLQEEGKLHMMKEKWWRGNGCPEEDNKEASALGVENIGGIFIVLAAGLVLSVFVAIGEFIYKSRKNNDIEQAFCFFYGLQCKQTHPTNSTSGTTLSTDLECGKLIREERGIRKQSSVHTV
In short: (§3)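 HEK293 lines stably expressing homomeric human GluK1(Q) or GluK2(Q), passaged no more than 20 times. Ca2+ influx is read as fluorescence, with concanavalin A present. Test compound is added in a first run, then L-glutamate plus antagonist in a second run (final glutamate 30 μM for GluK1, 10 μM for GluK2). IC50 values are converted to KB. Means ± s.e.m.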

[7] = biological target: Glutamate NMDA receptor; Grin1/Grin2a (Rattus norvegicus, UniProt P35439+Q00959); assay: Antagonist activity at rat recombinant GluN1/GluN2A receptor expressed in Xenopus laevis oocytes assessed as inhibition of glutamate-induced response by two-electrode voltage-clamp electrophysiology assay; format: functional, cell-based, Oocyte; settings: read-out: Ki(app)
[8] = biological target: Glutamate NMDA receptor; Grin1/Grin2c (Rattus norvegicus) (UniProt P35439+Q00961); assay: Antagonist activity rat recombinant GluN1/GluN2C receptor expressed in Xenopus laevis oocytes assessed as inhibition of glutamate-induced response at 100 uM by two-electrode voltage-clamp electrophysiology assay; format: functional, cell-based; settings: Oocyte; in short: as §2
[9] = biological target: Glutamate NMDA receptor; Grin1/Grin2b (Rattus norvegicus) (UniProt P35439+Q00960); assay: Antagonist activity rat recombinant GluN1/GluN2B receptor expressed in Xenopus laevis oocytes assessed as inhibition of glutamate-induced response at 100 uM by two-electrode voltage-clamp electrophysiology assay; format: functional, cell-based; settings: Oocyte; in short: as §2
[10] = biological target: Glutamate receptor ionotropic, kainate 2 (Homo sapiens, UniProt Q13002); assay: Antagonist activity at human recombinant GluK2 receptor expressed in human HEK293 cells assessed as inhibition of glutamate-stimulated calcium influx by fluorescence assay; format: functional, cell-based; in short: as §3
Sequence of Glutamate receptor ionotropic, kainate 2 (Q13002 whole entry): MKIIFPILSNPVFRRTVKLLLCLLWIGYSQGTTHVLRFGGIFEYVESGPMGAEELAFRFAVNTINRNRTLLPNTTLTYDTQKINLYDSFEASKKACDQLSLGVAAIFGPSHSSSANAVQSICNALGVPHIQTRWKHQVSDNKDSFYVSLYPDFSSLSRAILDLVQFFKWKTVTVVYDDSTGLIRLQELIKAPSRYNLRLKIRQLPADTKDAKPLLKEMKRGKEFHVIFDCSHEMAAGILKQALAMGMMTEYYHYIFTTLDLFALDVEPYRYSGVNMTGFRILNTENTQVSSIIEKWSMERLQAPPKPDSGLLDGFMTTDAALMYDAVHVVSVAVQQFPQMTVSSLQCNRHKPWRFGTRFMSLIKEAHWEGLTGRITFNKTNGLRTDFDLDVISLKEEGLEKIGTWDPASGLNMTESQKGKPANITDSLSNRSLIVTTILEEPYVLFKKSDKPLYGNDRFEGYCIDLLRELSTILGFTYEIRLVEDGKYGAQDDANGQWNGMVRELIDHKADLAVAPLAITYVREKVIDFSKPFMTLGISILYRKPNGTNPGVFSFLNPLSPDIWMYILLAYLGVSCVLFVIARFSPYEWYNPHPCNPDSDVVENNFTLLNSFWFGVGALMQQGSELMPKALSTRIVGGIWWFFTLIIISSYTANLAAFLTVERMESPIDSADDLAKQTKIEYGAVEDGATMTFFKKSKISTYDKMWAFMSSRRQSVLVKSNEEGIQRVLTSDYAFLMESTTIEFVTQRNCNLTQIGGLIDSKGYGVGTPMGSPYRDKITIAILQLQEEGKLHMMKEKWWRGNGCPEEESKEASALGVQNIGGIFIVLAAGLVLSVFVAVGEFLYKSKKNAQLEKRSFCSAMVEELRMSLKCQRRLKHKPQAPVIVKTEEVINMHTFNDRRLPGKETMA

[11] = test system: Kainate receptors (Rattus norvegicus); assay: Displacement of [3H]-Kainate from native kainate receptors in rat brain homogenate; settings: concentration not given here
[12] = organism: Rattus norvegicus; assay: Selectivity ratio of Ki(app) for rat recombinant GluN1/GluN2B receptor to Ki(app) for rat recombinant GluN1/GluN2D receptor
In short: (§4)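 Rat GluN1a is co-expressed with GluN2A, 2B, 2C or 2D in Xenopus oocytes and recorded by two-electrode voltage clamp at −60 mV. Buffer is 116 mM NaCl, 2 mM KCl, 0.3 mM BaCl2, 5 mM HEPES, pH 7.4. The plateau response to bath-applied 10 μM L-glutamate plus 10 μM glycine is measured. Apparent Ki is IC50/(1+[agonist]/EC50).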

[13] = Selectivity ratio of Kb for human recombinant GluK1 receptor to Ki(app) for rat recombinant GluN1/GluN2D receptor
[14] = organism: Rattus norvegicus; assay: Selectivity ratio of Ki(app) for rat recombinant GluN1/GluN2C receptor to Ki(app) for rat recombinant GluN1/GluN2D receptor; in short: as §4
[15] = organism: Rattus norvegicus; assay: Selectivity ratio of Ki(app) for rat recombinant GluN1/GluN2A receptor to Ki(app) for rat recombinant GluN1/GluN2D receptor
[16] = Solubility of the compound in water at >100 uM; format: physicochemical; settings: buffer
[17] = test system: Rattus norvegicus; assay: Antinociceptive activity in Wistar rat at 30 mg/kg, ip; format: functional, organism-based; design: dose 30 mg/kg
In short: (§5)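 Male Wistar rats (~250 g) with partial saphenous nerve ligation injury, tested on day 7 after injury and also before injury. Drug at 30 mg/kg or vehicle is given i.p. (n=5/group), with testing starting 15 min later. Mechanical threshold is taken from von Frey stimulus:response curves on both hindpaws (5 applications per hair). Thermal latency to radiant heat is the mean of 3 trials per hindpaw. Analysis by two-way ANOVA.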

[18] = organism: Rattus norvegicus; assay: Antagonist activity at AMPA receptor in CA3 region of rat hippocampus assessed as change in AMPA-mediated field excitatory postsynaptic potential at 100 uM; format: functional, tissue-based
In short: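 Field EPSPs recorded from transverse rat hippocampal slices (400 μm), CA3 mossy fiber synapses. Compound 100 μM perfused 30 min. fEPSPs averaged every 2 min; slope between 20 and 80% of maximum measured and expressed as % of control slope. Mean ± s.e.m., n=4.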

[19] = biological target: Glutamate receptor ionotropic, kainate 3 (Rattus norvegicus) (UniProt P42264); assay: Displacement of [3H]-Kainate from wild type rat GluK3 receptor transfected in human HEK293 cells at 100 uM by immunoblot analysis; format: cell-based
Sequence of Glutamate receptor ionotropic, kainate 3 (Rattus norvegicus) (P42264 whole entry): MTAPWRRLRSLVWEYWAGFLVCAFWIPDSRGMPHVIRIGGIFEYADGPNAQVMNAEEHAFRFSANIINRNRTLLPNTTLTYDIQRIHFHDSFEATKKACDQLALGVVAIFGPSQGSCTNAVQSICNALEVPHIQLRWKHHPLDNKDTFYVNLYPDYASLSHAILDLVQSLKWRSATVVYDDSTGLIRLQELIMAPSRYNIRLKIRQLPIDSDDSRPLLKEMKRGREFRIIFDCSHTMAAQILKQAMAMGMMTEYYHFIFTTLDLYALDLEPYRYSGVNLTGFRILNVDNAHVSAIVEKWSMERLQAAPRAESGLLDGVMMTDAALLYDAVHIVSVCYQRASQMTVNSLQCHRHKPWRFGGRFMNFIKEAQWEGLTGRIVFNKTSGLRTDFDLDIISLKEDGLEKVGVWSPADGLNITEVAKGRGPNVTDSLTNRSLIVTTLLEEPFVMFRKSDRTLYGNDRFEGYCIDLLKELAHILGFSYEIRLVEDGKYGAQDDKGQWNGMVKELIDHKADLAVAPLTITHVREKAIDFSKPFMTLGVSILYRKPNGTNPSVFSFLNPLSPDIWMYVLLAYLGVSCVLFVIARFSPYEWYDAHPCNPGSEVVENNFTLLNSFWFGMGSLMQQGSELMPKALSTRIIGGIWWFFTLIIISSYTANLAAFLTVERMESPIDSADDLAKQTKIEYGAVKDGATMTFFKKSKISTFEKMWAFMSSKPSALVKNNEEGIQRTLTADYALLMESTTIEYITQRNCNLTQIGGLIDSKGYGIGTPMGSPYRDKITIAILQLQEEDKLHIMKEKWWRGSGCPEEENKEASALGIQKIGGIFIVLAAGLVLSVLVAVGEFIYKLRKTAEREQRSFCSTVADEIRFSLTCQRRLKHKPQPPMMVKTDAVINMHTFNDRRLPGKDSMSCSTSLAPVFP

[20] = test system: HEK293; assay: Displacement of [3H]-Kainate from rat GluK3 A660S mutant transfected in human HEK293 cells at 100 uM by immunoblot analysis; format: cell-based
[21] = biological target: Glutamate receptor ionotropic, kainate 3 (Homo sapiens, UniProt Q13003); assay: Antagonist activity at human recombinant GluK3 receptor expressed in human HEK293 cells assessed as inhibition of glutamate-stimulated calcium influx by fluorescence assay; format: functional, cell-based
Sequence of Glutamate receptor ionotropic, kainate 3 (Q13003 whole entry): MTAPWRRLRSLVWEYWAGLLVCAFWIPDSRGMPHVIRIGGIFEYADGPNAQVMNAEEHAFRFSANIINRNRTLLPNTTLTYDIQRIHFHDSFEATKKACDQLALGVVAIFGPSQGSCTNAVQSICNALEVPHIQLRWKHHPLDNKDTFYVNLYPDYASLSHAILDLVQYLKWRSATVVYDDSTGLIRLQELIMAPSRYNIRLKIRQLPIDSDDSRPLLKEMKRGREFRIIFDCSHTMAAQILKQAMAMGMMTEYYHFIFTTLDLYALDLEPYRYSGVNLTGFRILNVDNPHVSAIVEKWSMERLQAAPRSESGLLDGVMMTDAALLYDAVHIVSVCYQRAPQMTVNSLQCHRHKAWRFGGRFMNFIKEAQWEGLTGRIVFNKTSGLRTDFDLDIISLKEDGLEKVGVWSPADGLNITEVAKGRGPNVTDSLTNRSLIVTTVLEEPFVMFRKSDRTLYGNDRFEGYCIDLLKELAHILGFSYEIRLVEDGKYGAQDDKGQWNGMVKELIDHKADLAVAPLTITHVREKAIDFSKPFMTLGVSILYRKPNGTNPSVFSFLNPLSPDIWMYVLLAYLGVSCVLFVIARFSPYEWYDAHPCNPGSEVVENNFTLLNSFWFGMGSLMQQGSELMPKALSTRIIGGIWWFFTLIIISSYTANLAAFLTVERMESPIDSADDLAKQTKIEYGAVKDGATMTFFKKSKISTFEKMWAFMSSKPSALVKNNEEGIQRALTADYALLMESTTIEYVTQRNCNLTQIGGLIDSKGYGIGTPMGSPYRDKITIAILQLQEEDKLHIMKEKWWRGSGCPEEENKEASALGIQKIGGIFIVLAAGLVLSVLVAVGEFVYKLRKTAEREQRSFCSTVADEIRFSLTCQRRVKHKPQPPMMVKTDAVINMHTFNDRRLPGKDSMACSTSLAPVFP

[22] = test system: HEK293; assay: Displacement of [3H]-Kainate from […] rat GluK3 A660S mutant transfected in human HEK293 cells at 300 uM by immunoblot analysis; format: cell-based
[23] = organism: Rattus norvegicus; assay: Selectivity ratio of IC50 for rat GluK3 receptor to IC50 for rat GluK1 receptor
In short: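 IC50 ratio from whole-cell patch clamp on HEK293 cells stably expressing homomeric GluK1 or GluK3, voltage clamped at −70 mV, 20°C. Glutamate is applied fast through a theta tube. Antagonist is applied about 2 min or until the response is stable, at five concentrations per cell, giving a dose-response curve for each cell.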

[24] = biological target: Glutamate receptor ionotropic, kainate 3 (Rattus norvegicus) (UniProt P42264); assay: Displacement of [3H]-Kainate from wild type rat GluK3 receptor transfected in human HEK293 cells at 300 uM by immunoblot analysis; format: cell-based
[25] = biological target: Glutamate receptor ionotropic, kainate 3 (Rattus norvegicus) (UniProt P42264); assay: Displacement of [3H]-Kainate from wild type rat GluK3 receptor transfected in human HEK293 cells at 1 mM by immunoblot analysis; format: cell-based
[26] = test system: Rattus norvegicus; assay: Antinociceptive activity in Wistar rat nerve injury model assessed as reversal of drop in mechanical withdrawal threshold at 30 mg/kg, ip administered before 1 hr on day 7 of injury relative to control; format: functional, organism-based; design: dose 30 mg/kg; in short: as §5
[27] = test system: HEK293; assay: Displacement of [3H]-Kainate from […] rat GluK3 A660S mutant transfected in human HEK293 cells at 1 mM by immunoblot analysis; format: cell-based
[28] = test system: Rattus norvegicus; assay: Antinociceptive activity in Wistar rat nerve injury model assessed as increased thermal withdrawal latency at 30 mg/kg, ip; format: functional, organism-based; design: dose 30 mg/kg; in short: as §5

O=C(O)[C@H]1NCCN(C(=O)c2ccc(CCc3ccccc3)cc2)[C@H]1C(=O)O (relative stereo)
Ki [1]: > 100 µM
Ki [2]: > 100 µM
Ki [3]: > 100 µM
inhibition [4]: 10.2%
inhibition [5]: 11.5%
Kb [6]: 16.7 µM
Ki [7]: > 100 µM
inhibition [8]: 29.1%
inhibition [9]: > 5%

O=C(O)c1ccc2cc(C(=O)N3CCN[C@H](C(=O)O)[C@@H]3C(=O)O)ccc2c1 (relative stereo)
Ki [1]: > 100 µM
Ki [2]: > 100 µM
Ki [3]: > 100 µM
inhibition [4]: < 5%
inhibition [5]: < 5%
Kb [6]: 59.7 µM
Ki [7]: > 100 µM
inhibition [8]: < 5%
inhibition [9]: < 5%

O=C(O)[C@H]1NCCN(C(=O)c2ccc3cc(Br)c4ccccc4c3c2)[C@H]1C(=O)O (relative stereo)
Kb [10]: > 100 µM
inhibition [11]: 10%
Ratio Ki(app) [12]: 7
Ki [1]: 8 µM
Ki [2]: 1.2 µM
Ratio [13]: 9
Ki [3]: 2.8 µM
Ratio Ki(app) [14]: 2
Kb [6]: 12.8 µM
Ratio Ki(app) [15]: 10
Ki [7]: 11.5 µM

O=C(O)c1ccc(-c2ccc(C(=O)N3CCN[C@H](C(=O)O)[C@@H]3C(=O)O)cc2)cc1 (relative stereo)
Ki [1]: > 100 µM
solubility [16]: Insoluble
Ki [3]: > 100 µM
Kb [6]: 51.5 µM
inhibition [8]: < 15%
inhibition [9]: < 15%

O=C(O)[C@H]1NCCN(C(=O)c2ccc3cc(I)c4ccccc4c3c2)[C@H]1C(=O)O (relative stereo)
IC50 [10]: > 100 µM
Kb [10]: > 100 µM
Activity [17]: Active
Ki [1]: 3.8 µM
Activity [18]: inactive
Ki [2]: 1 µM
inhibition [19]: Active
inhibition [20]: Active
Ki [3]: 1.9 µM
IC50 [21]: 81.3 µM
inhibition [22]: Active
Ratio IC50 [23]: > 100
inhibition [24]: Active
inhibition [25]: Active
IC50 [6]: 0.65 µM
Kb [6]: 4.8 µM
Activity [26]: Active
Ki [7]: 7.4 µM
inhibition [27]: Active
Activity [28]: Active

O=C(O)[C@@H]1[C@H](C(=O)O)NCCN1C(=O)c1ccc2c(ccc3ccccc32)c1
Kb [10]: > 100 µM
Ki [1]: 0.22 µM
Ki [2]: 0.09 µM
Ratio [13]: 30
Ki [3]: 0.07 µM
Kb [6]: 3 µM
Ki [7]: 0.21 µM

O=C(O)[C@H]1NCCN(C(=O)c2ccc3ccc4ccccc4c3c2)[C@H]1C(=O)O
Kb [10]: > 100 µM
inhibition [11]: 10%
Ratio Ki(app) [12]: 7
Ki [1]: 17.2 µM
Ki [2]: 2.4 µM
Ki [3]: 5.2 µM
Ratio Ki(app) [14]: 2
Kb [6]: 14.2 µM
Ratio Ki(app) [15]: 10
Ki [7]: 22 µM

O=C(O)[C@H]1NCCN(C(=O)c2ccc3cc(-c4ccccc4)ccc3c2)[C@H]1C(=O)O (relative stereo)
Kb [10]: > 100 µM
Ki [1]: > 100 µM
Ki [2]: 2.4 µM
solubility [16]: Insoluble
Ki [3]: 5.1 µM
Kb [6]: 5.8 µM
Ki [7]: > 100 µM
